UBC13 polyUb: UBC13 polyubiquitin chain formation inhibitors, primary screen, biochemical, TR-FRET, uHTS; Ubiquitin-conjugating enzyme E2 N (Homo sapiens), P61088; inhibition, % at 20 µM; 330,000 tested, 0.47% active; in the data active means inhibition above about 45%, passing the limit was not always enough
Target sequence (P61088 whole entry, looked up): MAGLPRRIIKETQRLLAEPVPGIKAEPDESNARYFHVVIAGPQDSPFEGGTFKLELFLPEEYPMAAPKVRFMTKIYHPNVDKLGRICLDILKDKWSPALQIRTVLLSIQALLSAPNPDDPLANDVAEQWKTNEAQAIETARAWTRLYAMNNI
Apaf-1 inh: inhibitors of human Apaf-1 apoptosome, primary screen, biochemical, DEVD-Rh110 fluorescence, uHTS | Apoptotic protease-activating factor 1 (Homo sapiens), O14727 | reconstituted apoptosome caspase-3 activity | inhibition, % at 20 µM | 330,000 tested, 0.71% active; active means inhibition of at least 40% at 20 µM;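 further: plate controls were DMSO wells for no effect and DEVD-CHO caspase inhibitor wells for full effect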
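Material: biochemical Apaf-1 apoptosome reconstitution. Medium: Hepes buffer, pH 7.5. Also added: cytochrome c activation, bis-DEVD rhodamine 110 substrate. Timing: 30 min compound preincubation, 50 min activation, room temperature. Measured by: rhodamine 110 fluorescence at Ex 480/Em 540 nm.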
MEKK2mut PB1 HTS: MEK5 binding signal on mutant MEKK2 PB1, primary screen, biochemical, multiplex bead flow cytometry, Alexa488-MEK5. Alexa488-MEK5 binding to MEKK2 mutant. percent response, % at 10 µM. 290,000 tested, 0.35% active. AID 1530, 2009; in the data active means percent response above about 24%, passing the limit was not always enough
UCH37 DUB inh: inhibitors of human UCH37 deubiquitinase, primary screen, biochemical, Ub-AMC cleavage, fluorescence; 330,000 tested, 0.33% active; inhibition, % (no concentration beside the values); Ubiquitin carboxyl-terminal hydrolase isozyme L5 (Homo sapiens), Q9Y5K5; purified proteasome/UCH37; AID 588478, 2011;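 active means mean inhibition over replicate wells above about 20%, limit read from the data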;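 further: 0% = compound-free wells with enzyme and 100% = wells lacking proteasome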
Target sequence (Q9Y5K5 whole entry, looked up): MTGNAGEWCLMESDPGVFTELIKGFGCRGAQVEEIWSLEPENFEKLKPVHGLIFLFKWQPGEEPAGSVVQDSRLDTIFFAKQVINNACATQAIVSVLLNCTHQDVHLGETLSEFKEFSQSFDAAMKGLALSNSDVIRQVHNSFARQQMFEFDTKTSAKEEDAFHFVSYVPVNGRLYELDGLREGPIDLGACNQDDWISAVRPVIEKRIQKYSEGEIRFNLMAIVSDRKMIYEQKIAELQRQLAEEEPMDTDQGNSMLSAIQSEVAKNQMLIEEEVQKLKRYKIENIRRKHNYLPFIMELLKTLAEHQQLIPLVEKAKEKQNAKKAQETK
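system = Proteasome-associated human UCH37 deubiquitinase | amount = 0.15 nM proteasome as dispensed | medium = pH 7.4 Tris-HCl (50 mM) with ovalbumin, ATP-MgCl2, DTT | incubation = 30 min preincubation with enzyme, 25 min cleavage at room temperature | detection = AMC fluorescence 355/460 nm | read-out basis = percent inhibition | controls = no-proteasome and no-compound wells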
MEKK2 WT-MEK5: modulators of MEK5 binding to wildtype MEKK2, primary screen, biochemical, multiplex bead flow cytometry, Alexa488-MEK5; binding response (% of control), % at 10 µM; Alexa488-MEK5 binding to MEKK2 WT; actives lie on both sides; 290,000 tested, 1.1% active; in the data active means binding response below about 67% or above about 130%
MEKK3 PB1 HTS: modulators of MEKK3-MEK5 PB1 binding, primary screen, biochemical, wildtype MEKK3, multiplex bead flow cytometry, Alexa488-MEK5 | Mitogen-activated protein kinase kinase kinase 3 (Homo sapiens), Q99759 | bead-based flow cytometry, Alexa488-MEK5 binding to MEKK3; actives lie on both sides; 0 = blocked by unlabeled MEK5, 100 = vehicle | binding response (% of control), % at 10 µM | 290,000 tested, 1.4% active;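 active means binding response more than 3 SD above or below the average of its plate-row segment, actives on both sides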;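 further: Alexa488 bead fluorescence after subtracting the streptavidin-only scavenger bead signal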
Apaf-1 inh conf: Apaf-1 inhibitors, single-dose retest, confirmation, biochemical, fluorescence, DEVD-Rh110, 20 µM | shares compounds with Apaf-1 inh | reconstituted apoptosome, caspase-3 DEVD-Rh110 fluorescence | inhibition, % at 20 µM | 1,800 tested, 25% active | AID 504614, 2011;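 active means mean inhibition of at least 40% at 20 µM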;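 further: plate controls were DMSO wells for no effect and DEVD-CHO caspase inhibitor control wells for full effect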
Rh110 interf inh: Rh110 fluorescence interference by putative Apaf-1 inhibitors, confirmation, artefact control for Apaf-1 inhibitor project, biochemical, 20 µM. shares compounds with Apaf-1 inh. AID 504615, 2011. activation (fluorescence interference), % at 20 µM. quenched caspase reaction. 1,800 tested, under 10 active;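 active means signal rise of 40% or more at 20 µM, treated as a fluorescence artifact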
Apaf1 inh interf: fluorescence interference of Apaf-1 inhibitor hits, dose response, artefact control for Apaf-1 inhibitor project; IC50, µM; 460 tested, under 10 active; AID 588538, 2011; fluorescence interference counterscreen, Apaf-1 assay format; shares compounds with Apaf-1 inh; call rule not given here
* hit, by the source's call; · = no result shown; ! = not confirmed by another sample. In the library only some 3% were active in any assay of this set; here they are far more common.

SMILES	UBC13 polyUb	Apaf-1 inh	MEKK2mut PB1 HTS	UCH37 DUB inh	MEKK2 WT-MEK5	MEKK3 PB1 HTS	Apaf-1 inh conf	Rh110 interf inh	others
COc1ccc(Nc2ccc(OC)cc2)cc1	-52	80*	0	4	100	97	-6	0
Clc1ccc(/C=N/Nc2ncnc3ccccc23)cc1Cl	-10	43*	·	·	·	·	33	14
Cc1ccc(C)c(S(=O)(=O)/N=C2\C=C(NS(=O)(=O)c3ccccc3)C(=O)c3ccccc32)c1	-134	78*	-5	·	92	98	59*	18
Cc1ccc(NC(=O)Nc2cccc([N+](=O)[O-])c2)cc1F	10	1	10	4	106	102	·	·
O=[N+]([O-])c1cc([N+](=O)[O-])c2nonc2c1Nc1ccc(O)cc1	-182	74*	10	15	101	104	13	-2
O=C(NCCCCCCNC(=O)c1ccc(Br)s1)c1ccc(Br)s1	-10	2	9	2	120	106	·	·
COc1nc(N/N=C/c2ccc(-c3ccccc3[N+](=O)[O-])o2)nc(N2CCOCC2)n1	-53	54*	-1	·	100	98	26	7
CC1=NN(c2ccccc2)C(=O)C1	-22	41*	3	2	98	86	15	5
CCNC(=O)C1=C(O)c2sccc2N(C)S1(=O)=O	-10	-14	1	6	97	104	·	·
CCS(=O)(=O)N1Cc2ccccc2CC1C(=O)Nc1nnc(SCc2c(Cl)cccc2Cl)s1 (stereo not given)	-11	26	-1	1	93	97	·	·
CCN1/C(=C/C=C/c2sc3ccccc3[n+]2CC)Sc2ccccc21	2	90*	·	3	·	·	51*	16	Apaf1 inh interf=>100
COc1ccc(OC)c2c1C(=O)c1ccccc1C2=O	-38	63*	1	5	97	98	-1	-7
O=C(COc1ccccc1)N1CCN=C1SCc1ccc(F)cc1	15	56*	-5	3	95	98	5	-27
N=c1n(CCO)c2ccccc2n1Cc1ccc(Cl)cc1	10	-1	11	2	104	100	·	·
C/C(=N\NC(=O)C1CC1)c1ccc(C(C)(C)C)cc1	9	5	-1	·	103	99	·	·
CC1(C)C=C2C(=NN(c3ccccc3)C(N)=C2C#N)CO1	-43	47*	4	·	106	105	98*	4	Apaf1 inh interf=>100
CCOC(=O)C1CCCN(C(=O)C2CCN(S(=O)(=O)N3CCC4(CC3)OCCO4)CC2)C1 (stereo not given)	5	-1	5	1	100	101	·	·
O=C(c1ccc2nc(-c3ccco3)c(-c3ccco3)nc2c1)N1CCN(c2ncccn2)CC1	-28	57*	-8	-40	88	95	22	0
COCCCNC(=O)c1cc(Sc2nnc(C)s2)nc2ccccc12	7	-15	-5	0	89	91	·	·

Assay outcomes from PubChem BioAssay.
